ChEMBL document CHEMBL4513216, “Probing the Open Global Health Chemical Diversity Library for Multistage-Active Starting Points for Next-Generation Antimalarials” (ACS Infect Dis, 2020)

Assay: Toxicity liver stage against HepG2, at 10uM
Type: cell-based
Parameters: test concentration 10 uM, cell line HepG2-A16-CD81EGFP
Conditions: human, HepG2-A16-CD81EGFP cells; read-out: INHIBITION
How it was run: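 Uninfected HepG2-A16-CD81EGFP cells, 3 × 10^3 per well, 1536-well, plated on prespotted compound at 10 μM final, parasite-free screening media added to match infected plates; puromycin 10 μM positive, DMSO 0.5% negative; run in parallel with 48 h PbLuc assay at 37 °C, 5% CO2; viability by CellTiter-Glo luminescence, normalized to controls.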

CS(=O)(=O)N1C[C@@H](F)[C@@H](OCc2nc3ccccc3o2)C1
cytotoxicity at 10 µM: -4.47%

COc1ccc(-c2c[nH]c([C@@H]3COCCN3)n2)cc1
cytotoxicity at 10 µM: -4.84%

CN(C)c1cc(N2CCN(c3ccccn3)CC2)ncn1
cytotoxicity at 10 µM: -2.71%

CCCS(=O)(=O)N1CC(=O)N(Cc2ccccc2OC)CC(O)C1 (centres undefined)
cytotoxicity at 10 µM: -7.44%

CC(C)CNC(=O)CNC(=O)c1nc(Cc2c(Cl)cccc2Cl)no1
cytotoxicity at 10 µM: 9.11%

CN1C(=O)CCc2cc(NC(=O)C3CC3)ccc21
cytotoxicity at 10 µM: 0.696%

O=S(=O)(NCCNc1cc(-n2cccn2)ncn1)c1cccs1
cytotoxicity at 10 µM: -6.58%

N#Cc1ccc(C(=O)N2CCCSCC2CN2CCCC2)cc1 (centres undefined)
cytotoxicity at 10 µM: 10.1%

Cn1nc(CNC(=O)c2ccc3c(c2)OCO3)c2c1CCOC2
cytotoxicity at 10 µM: -1.82%

O=C1CCC2(CCCN(C(=O)c3ccco3)CC2)N1 (centres undefined)
cytotoxicity at 10 µM: 3.17%

Cc1ccc(CN2C[C@H]3CN(CC4CCN(C)CC4)C(=O)[C@H]3C2)s1
cytotoxicity at 10 µM: 2.5%

O=C1C[C@H]2[C@H](CCN2C(=O)c2cc[nH]n2)N1Cc1cccnc1
cytotoxicity at 10 µM: 3.03%

Cc1cnc(N2CCC3(CC2)CCN(c2cncnc2)C3=O)nc1
cytotoxicity at 10 µM: -13%

CCN1CC2(CC1=O)CN(C(C)=O)CCN(S(=O)(=O)CC)C2 (centres undefined)
cytotoxicity at 10 µM: -2.02%

CN(C)S(=O)(=O)N1C[C@H]2CCC[C@@]2(COCC2CCOCC2)C1
cytotoxicity at 10 µM: 7.45%

CCn1cc2c(n1)C(COCC1CC1)CN(c1ccc(C)nn1)C2 (centres undefined)
cytotoxicity at 10 µM: 12.8%

O=C(C1CN(c2ncc(F)cn2)CC12CCOCC2)N1CCOCC1 (centres undefined)
cytotoxicity at 10 µM: 13.6%

Cc1cc(C(=O)N2CCc3ncnc(-c4cnn(C)c4)c3CC2)c(C)o1
cytotoxicity at 10 µM: 4.5%

CS(=O)(=O)N1CCc2sc(C(=O)NCc3ccncc3)cc21
cytotoxicity at 10 µM: 2.93%

COc1ccc(-c2csc(N)c2C#N)cc1
cytotoxicity at 10 µM: 4.07%

Cc1nn(CC(=O)Nc2ccon2)c(C)c1Br
cytotoxicity at 10 µM: 9.62%

Cc1ccccc1C(=O)NC(C)c1cnn(C)c1 (centres undefined)
cytotoxicity at 10 µM: 15.7%

CCn1nc(C)c2nnn(CC(=O)Nc3ccccc3F)c(=O)c21
cytotoxicity at 10 µM: 5.37%

CSc1nnc(C2CCN(C(=O)N3CCOCC3)CC2)n1C(C)C
cytotoxicity at 10 µM: 3.8%

CC(C)c1nccn1-c1cncc(C2CCCN(C3CCCC3)C2)n1 (centres undefined)
cytotoxicity at 10 µM: -6.63%

Cc1ccc(C(=O)N2CCC3(CC(N(C)c4ccncn4)C3)C2)cn1 (centres undefined)
cytotoxicity at 10 µM: -6.11%

Cc1nc(-c2ccc(C(=O)O)cc2)cc(C2CCCN(C(C)C)C2)n1 (centres undefined)
cytotoxicity at 10 µM: -10.2%

CS(=O)(=O)N1CC2(CCN(C3CCCCC3)C2)Cc2ccccc21 (centres undefined)
cytotoxicity at 10 µM: 3.38%

O=S1(=O)NCC2(CCCN(Cc3cccnc3)C2)Oc2ncccc21 (centres undefined)
cytotoxicity at 10 µM: 6.28%

COc1cccc(CN(C)C(=O)c2csc(-c3nnc[nH]3)n2)c1
cytotoxicity at 10 µM: -14.4%

N#CC(NC(=O)CCCOc1cccnc1)c1ccccc1Cl (centres undefined)
cytotoxicity at 10 µM: 4.26%

Cn1cc(S(=O)(=O)N(Cc2ccc(F)cc2F)C2CC2)cc1C(N)=O
cytotoxicity at 10 µM: 5.68%

CN(CCc1ccccn1)CCc1nccs1
cytotoxicity at 10 µM: 2.01%

CNC(=O)CN(C)C(=O)c1ccc(-c2nc(C)cs2)cc1
cytotoxicity at 10 µM: -7.77%

Cc1cccc(COc2ccc(C(C)NC(=O)CNC(N)=O)cc2)c1 (centres undefined)
cytotoxicity at 10 µM: -20.9%

CC(=O)N1Cc2ccccc2C[C@H]1C(=O)N(C)Cc1ccccn1
cytotoxicity at 10 µM: 6.17%

CN(Cc1c(F)cccc1Cl)C(=O)c1cnn(CCN2CCCCC2)c1
cytotoxicity at 10 µM: -19.1%

CN(CC(=O)NC(c1ccc(F)cc1)C(F)(F)F)S(C)(=O)=O (centres undefined)
cytotoxicity at 10 µM: -11.9%

Cc1nsc(N2CCN(CC(=O)NCc3ccc(F)cc3)CC2)n1
cytotoxicity at 10 µM: -6.84%

Cc1ccc(OCC(=O)NC2CC2)nc1
cytotoxicity at 10 µM: 4.06%

CC(NC(=O)c1ccc(=O)n(C)c1)c1ccc(OCC2CC2)c(F)c1 (centres undefined)
cytotoxicity at 10 µM: 9.8%

Cc1ccc(C(=O)N(C)Cc2csc(C)n2)c(=O)[nH]1
cytotoxicity at 10 µM: 3.97%

Cc1nc(CN(C)C2CCN(Cc3nc(C4CC4)no3)C2)no1 (centres undefined)
cytotoxicity at 10 µM: -5.29%

CCc1nsc(NC2CC(=O)N(C3CC3)C2)n1 (centres undefined)
cytotoxicity at 10 µM: 9.43%

Cn1nc(Br)c2c(NCCCS(N)(=O)=O)ncnc21
cytotoxicity at 10 µM: 16.4%

CS(=O)(=O)CCC(=O)N(CCc1cccc(F)c1)C1CC1
cytotoxicity at 10 µM: -5.82%

COc1cc(CNC2CCN(c3ccccc3)C2)cc(OC)c1OC (centres undefined)
cytotoxicity at 10 µM: 3.96%

CCN(C)CC1CCN(C(=O)NCCC2Cc3ccccc3C2)C1 (centres undefined)
cytotoxicity at 10 µM: 0.458%

CNC(=O)C(C)NC(=O)c1ccc(Oc2cccnc2)cc1 (centres undefined)
cytotoxicity at 10 µM: 6.32%

CC1CCN(C(CNC(=O)CCn2cccn2)c2cccs2)CC1 (centres undefined)
cytotoxicity at 10 µM: 13.5%

CN(Cc1nccn1CC(F)(F)F)C(=O)c1cccc(C#N)c1
cytotoxicity at 10 µM: 5.4%

Cc1cn(-c2ccccc2)nc1NS(=O)(=O)c1cccc(C(=O)O)c1
cytotoxicity at 10 µM: -10.3%

CCN1CCCC1CN(CCN(C)C)S(=O)(=O)c1ccc(C#N)cc1 (centres undefined)
cytotoxicity at 10 µM: -28.3%

COCC1CN(S(=O)(=O)c2cccc(F)c2)Cc2nccn2C1 (centres undefined)
cytotoxicity at 10 µM: -103%

O=C(NCc1ccccn1)[C@@]12CCO[C@@H]1CCN(c1ncccn1)C2
cytotoxicity at 10 µM: -98.4%

O=C(NC1CCc2c(ccc(=O)n2CC2CC2)C1)c1cscn1 (centres undefined)
cytotoxicity at 10 µM: -104%

CCS(=O)(=O)N1CCC2(CCN(C(=O)c3cccs3)CC2)CC1
cytotoxicity at 10 µM: -99.9%

OCCNc1nccc(-c2c[nH]nc2-c2ccncc2)n1
cytotoxicity at 10 µM: -9.52%

Cc1ccc2nc(C3CCCN3Cc3csc(C)n3)[nH]c2c1 (centres undefined)
cytotoxicity at 10 µM: 1.58%

CCCN(Cc1ccc(C(=O)NCC2COCCO2)c(=O)[nH]1)C1CC1 (centres undefined)
cytotoxicity at 10 µM: -15.3%

FC(F)(F)c1cccc(OC2CCN(Cc3ccccn3)CC2)c1
cytotoxicity at 10 µM: -0.609%

Cc1cc(C)c(C(=O)NC2CCN(c3ncccc3C#N)CC2)c(=O)[nH]1
cytotoxicity at 10 µM: 7.24%

Cc1nnc(SCCCNC(=O)Cc2ccc3c(c2)OCO3)s1
cytotoxicity at 10 µM: 7.75%

O=C(NCC1CCN(Cc2cc3ccccc3[nH]2)C1)c1ccsc1 (centres undefined)
cytotoxicity at 10 µM: 15.6%

CSCCC1c2nc[nH]c2CCN1Cc1ccccc1C#N (centres undefined)
cytotoxicity at 10 µM: -1.57%

CCC[C@H]1CN(c2nccc(OC)n2)C[C@@H]1NC(=O)C1CCOCC1
cytotoxicity at 10 µM: -142%

Cc1ccc(OC2(C(=O)NC(C)c3csc(C)n3)CCNCC2)cc1 (centres undefined)
cytotoxicity at 10 µM: -0.432%

CSc1ccc(C(C(=O)O)N2CCOCC2)cc1 (centres undefined)
cytotoxicity at 10 µM: 0.324%

COCCCN1C(=O)CC[C@H]2CN(c3nc4ccccc4s3)CC[C@H]21
cytotoxicity at 10 µM: -9.59%

Cc1nc(C2CCN(C(=O)c3ccc(Cl)s3)CC2)cc(=O)[nH]1
cytotoxicity at 10 µM: -0.243%

CCC(C)N(Cc1c[nH]c(C)n1)Cc1ccccc1Cl (centres undefined)
cytotoxicity at 10 µM: 24.2%

O=C(Cc1ccc(F)cc1Cl)N1CC[C@H](CO)[C@@H](O)C1
cytotoxicity at 10 µM: 8.08%

OCC1(O)CCCN(Cc2noc(-c3ccccc3)n2)CC1 (centres undefined)
cytotoxicity at 10 µM: -2.72%

COCCN1CCCC(O)(CN2CCN(c3cnccn3)CC2)C1=O (centres undefined)
cytotoxicity at 10 µM: 4.04%

CCCC1C=CCN1C(=O)c1cc(COc2ccc3c(c2)OCO3)[nH]n1 (centres undefined)
cytotoxicity at 10 µM: 1.99%

CCCN1CC2(CCN(C)CC2)CC1C(=O)NCCn1nc(C)nc1C (centres undefined)
cytotoxicity at 10 µM: 2.7%

CN(c1ccc(C(=O)NCCCN2CCCC2)c(Cl)c1)S(C)(=O)=O
cytotoxicity at 10 µM: -10%

CN1CCCCC1Cc1nc(Cc2cccc(F)c2)no1 (centres undefined)
cytotoxicity at 10 µM: -148%

COc1cc(F)ccc1C(C(=O)O)N(C)CCN1CCCC1 (centres undefined)
cytotoxicity at 10 µM: -13.4%

COc1cnc(N2CC(N3CCOCC3)C2)nc1-c1ccnn1C
cytotoxicity at 10 µM: 6.24%

COc1cccc2c1OCC(C(=O)N(C)CCCc1cnn(C)c1)C2 (centres undefined)
cytotoxicity at 10 µM: -2.98%

Cc1ncccc1Oc1nccnc1C1CCN(C(C)C)CC1
cytotoxicity at 10 µM: -6.05%

O=C(c1n[nH]c(=O)c2ccccc12)N1CCCCC1c1ccn[nH]1 (centres undefined)
cytotoxicity at 10 µM: -0.285%

O=C(Nc1cc(F)ccc1OCC1CCCO1)N1CCSCC1 (centres undefined)
cytotoxicity at 10 µM: -1.79%

Cc1cc(C)cc(CNC(c2ccccc2)c2nccn2C)c1 (centres undefined)
cytotoxicity at 10 µM: -13%

Cc1ncc2c(n1)CN(Cc1nc(Cc3ccccc3)no1)CC2
cytotoxicity at 10 µM: -12.4%

Cc1cnn(CC2CCCN2Cc2nnc(-c3ccccc3)o2)c1 (centres undefined)
cytotoxicity at 10 µM: -9.86%

Cc1n[nH]c(C2CN(C(=O)CCc3cscn3)CCO2)n1 (centres undefined)
cytotoxicity at 10 µM: -4.34%

CCOc1ncccc1CNC(=O)N1CCCC1c1ccsc1 (centres undefined)
cytotoxicity at 10 µM: -7.69%

Cc1ccc(CN2CCC(NC(=O)c3scnc3C)CC2)cc1
cytotoxicity at 10 µM: -4.1%

CC(C)c1ncc2c(n1)CN(CCCc1nc3ccccc3o1)CC2
cytotoxicity at 10 µM: -13.2%

c1ccc(OCCN2CCCCC2Cn2cncn2)cc1 (centres undefined)
cytotoxicity at 10 µM: -15.7%

c1csc(-c2nc(CN3CCOC(Cn4cncn4)C3)cs2)c1 (centres undefined)
cytotoxicity at 10 µM: -3.91%

Cc1csc(N2CCN(CC(=O)Nc3nncs3)CC2C)n1 (centres undefined)
cytotoxicity at 10 µM: -7.44%

CCC(CC)C(CNC(=O)Nc1ccc(C)cc1)N1CCOCC1 (centres undefined)
cytotoxicity at 10 µM: -5.9%

Cc1nc(C2CCCN(C(=O)C(C)(C)n3cc(Cl)cn3)C2)no1 (centres undefined)
cytotoxicity at 10 µM: -2.09%

Cc1cc(C[C@@H]2CCC[C@H]2NCc2ccc(C(F)(F)F)cc2)on1
cytotoxicity at 10 µM: -10.1%

CN(CCO)CC1COCCN1C(=O)C1CCCCC1 (centres undefined)
cytotoxicity at 10 µM: -4.52%

Cc1noc(C)c1CN1C[C@@H]2CN(C(=O)c3cnccn3)C[C@@H]2C1
cytotoxicity at 10 µM: -1.86%

COCC1CC2(CCN(C(N)=O)CC2)CN1Cc1csc(C)n1 (centres undefined)
cytotoxicity at 10 µM: 8.98%

Cc1noc(C)c1CN1CCC2(CC1)CCN(C(=O)c1cscn1)C2
cytotoxicity at 10 µM: 1.21%

O=C(c1ccc(F)cc1)N1C[C@H]2CCC[C@@]2(COCc2ccccn2)C1
cytotoxicity at 10 µM: 2.06%

CCS(=O)(=O)N1CCC2(CC1)CC1(CCN(CCOC)CC1)C(=O)N2C
cytotoxicity at 10 µM: 0.503%

COCCn1c2c(ccc1=O)CC(NCc1cccnc1OC)CC2 (centres undefined)
cytotoxicity at 10 µM: -106%

CCN1CCC2(C=C(C(=O)N(C)C)c3ccccc32)CC1
cytotoxicity at 10 µM: -101%

Cc1nc(CN2CC[C@H]3[C@H]2CCN3c2nncs2)cs1
cytotoxicity at 10 µM: 5.2%

Cc1ccc2c(c1)C1(CCNCC1)CN2C(=O)CN(C)C
cytotoxicity at 10 µM: 0.513%

CS(=O)(=O)N1C[C@H]2CC[C@@H](C1)N(C(=O)CCc1n[nH]c3c1CCCC3)C2
cytotoxicity at 10 µM: 11%

CN1[C@@H]2CC[C@H]1CN(C(=O)c1ccc(-c3ccccc3)[nH]1)CC2
cytotoxicity at 10 µM: -0.372%
